Screening data: PubChem BioAssay, several laboratories
The list is not random: actives were taken first. Their share in the collection is about 2%.
dFosB act-1: activators of delta FosB homodimer, primary screen, biochemical, fluorescence polarization, TAMRA-CDK5 oligo, single point; Protein FosB (Mus musculus), P13346; purified delta FosB; percent of positive-control signal above neutral wells; activation, % at 25 µM; actives 0.99% (n = 340,000); AID 493131, 2011;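 active means mean activation above about 17%, with every replicate also reaching it, limit read from the data, passing the limit was not always enough; inconclusive means only one of the two conditions met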
CAL PDZ FP-1: CAL PDZ peptide-binding inhibitors, primary screen, biochemical, fluorescence polarization, Cer-tagged CAL PDZ, HTS; Golgi-associated PDZ and coiled-coil motif-containing protein (Homo sapiens), Q9HD26; purified CAL PDZ, TMR-peptide fluorescence polarization, 1 h; inhibition, % at 20 µM; actives 0.02% (n = 330,000);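 active means highest replicate inhibition of at least 40%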;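 further: plate controls were DMSO neutral control wells for no effect and unlabeled competitor peptide control wells for full effect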
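material = purified tagged CAL PDZ domain construct (CerCALP) | compound dosing = 20 µM, one dose | times = 1 h at RT | measured by = fluorescence polarization from S- and P-plane intensities, G-factor corrected | read-out = inhibition from polarization loss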
NTR1 agonist: agonists of human NTR1, primary screen, imaging, U2OS cells, beta-arrestin-GFP, high content; Neurotensin receptor type 1 (Homo sapiens), P30989; NTR1-U2OS beta-arrestin-GFP spot imaging, agonist mode; activation, % at 20 µM; actives 0.17% (n = 330,000); AID 493036, 2011;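 active means activation at or above 40% of the spot to cytoplasm intensity ratio, with at least 20 cells analyzed; inconclusive means wells under 20 cells, flagged as cytotoxic or low count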;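 further: 0% = DMSO without peptide and 100% = 100 nM NTR1 peptide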
Target sequence (P30989 whole entry, looked up): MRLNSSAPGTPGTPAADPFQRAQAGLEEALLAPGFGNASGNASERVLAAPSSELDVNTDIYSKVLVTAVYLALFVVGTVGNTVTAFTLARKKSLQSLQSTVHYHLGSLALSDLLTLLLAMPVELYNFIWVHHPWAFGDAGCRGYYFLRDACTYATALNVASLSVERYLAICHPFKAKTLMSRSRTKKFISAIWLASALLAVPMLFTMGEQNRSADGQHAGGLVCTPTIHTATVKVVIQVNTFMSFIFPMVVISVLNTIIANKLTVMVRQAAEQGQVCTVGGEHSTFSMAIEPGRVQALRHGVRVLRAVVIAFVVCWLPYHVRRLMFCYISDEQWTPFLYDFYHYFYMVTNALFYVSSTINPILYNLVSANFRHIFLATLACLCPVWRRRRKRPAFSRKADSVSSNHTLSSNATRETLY
PKA-R2B act: activators of PKA-R2B holoenzyme, primary screen, biochemical, fluorescence polarization, Cy5-IP20, human. cAMP-dependent protein kinase catalytic subunit beta (Homo sapiens) + cAMP-dependent …. PKA-R2B holoenzyme dissociation; R2B truncated from residue 108, S112A mutant; 0% DMSO only, 100% 113 µM cGMP. activation, % at 11.4 µM. actives 0.079% (n = 340,000). AID 504700, 2011;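 active means activation above a cutoff set at the mean over all compounds plus 3 SD, cut at about 18% in these data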;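 further: higher means more holoenzyme dissociation and a rise in polarization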
CAL PDZ FP-2: untagged CAL PDZ binding inhibitors, primary screen, biochemical, fluorescence polarization, HTS; actives 0.92% (n = 300,000); purified CAL PDZ, TMR-peptide fluorescence polarization, 1 h; inhibition, % at 24.9 µM;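 active means mean inhibition of at least 30% with at least half of replicates also reaching 30%; inconclusive means no clear call, values can overlap the other calls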;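 further: 0% = DMSO neutral control and 100% = excess unlabeled competitor peptide PRC23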
PKA-R1A activ: activators of PKA-R1A holoenzyme, primary screen, biochemical, fluorescence polarization, Cy5-IP20, bovine R1A, mouse PKAc | cAMP-dependent protein kinase type I-alpha regulatory subunit (Bos taurus) + … | PKA-R1A dissociation; scaled: DMSO 0%, 113 µM cGMP 100% | activation, % at 11.4 µM | actives 0.083% (n = 340,000) | AID 504707, 2011;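 active means percent activation above the mean of all tested compounds plus 3 SD, cut at about 19% in these data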;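 further: higher means more PKAc released from R1A so a rise in polarization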
dFosB act-2: activators of mouse delta FosB DNA binding, confirmation, biochemical, fluorescence polarization, TAMRA-CDK5 oligo, cherry-picked samples. AID 588690, 2011. shares compounds with dFosB act-1. purified delta FosB; normalised: neutral wells 0, positive control 100. activation, % at 24.9 µM. 2,400 tested, under 10 active;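 active means highest replicate activation at or above 34% and every replicate reaching that threshold; inconclusive means meets only one of the two criteria; inactive means meets neither criterion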;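 further: higher polarization means more probe DNA bound by delta FosB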
Numbers without * were called inactive; u = inconclusive; x = no result given.

SMILES	dFosB act-1	CAL PDZ FP-1	NTR1 agonist	PKA-R2B act	CAL PDZ FP-2	PKA-R1A activ	dFosB act-2
Cc1cc(OCc2nc(-c3ccc(NC(=O)c4cccnc4)cc3)no2)ccc1Cl	78*	1	0	6	x	-6	-1
CCOc1ccc(NC(=O)c2c(NC(=O)CNCCN3CCOCC3)sc3c2CCC3)cc1	-6	-3	0	4	-2	-2	x
Nn1c(SCC(=O)Nc2ccc3c(c2)OCO3)nnc1-c1ccc(Cl)cc1	64*	-3	6	4	-3	-4	2
COc1ccc(NS(=O)(=O)c2cccc(C(=O)OCC(=O)Nc3cc(C)on3)c2)cc1	20*	0	3	11	-3	11	-1
CC(C)[C@@H](CSc1ccccc1)N1CCN(Cc2ccccc2)CCC1=O	-2	0	0	2	-6	-4	x
NC(=O)c1ccc(SCC(=O)OCC(=O)NCc2cccs2)c([N+](=O)[O-])c1	-3	0	2	3	-18	2	x
COc1ccc(-c2cc3nc4ccccc4n3c(N)c2C#N)cc1	19*	-2	-1	-8	-6	-5	6
CC1CCC(NC(=O)CN2C(=O)C3CC=CCC3C2=O)CC1 (centres undefined)	-1	0	-1	11	-1	-2	x
CN(C)c1nc(N2CCN(c3ccccc3)CC2)c(C#N)c(=O)o1	-10	-1	0	-2	-2	-8	x
CCOc1ccc(NC(=O)Cn2nnc(-c3ccccc3NC(=O)c3cccs3)n2)cc1	52*	x	1	-1	-5	-2	5
Cc1ccc2nc(N/N=C/c3ccccc3C#N)nc(-c3ccccc3)c2c1	-24	-3	7	-2	x	-5	x
Cc1ccc(Nc2nc(N)nc(CSc3nnc(-c4ccncc4)o3)n2)cc1	66*	-5	-4	-11	-2	7	1
COc1ccc(C(=O)OCC(=O)NCCc2ccc(F)cc2)cc1S(=O)(=O)N1CCOCC1	-10	0	0	1	-7	1	x
Cc1ccc(C)c(NC(=O)CCC(=O)NNC(=O)COc2cc(C)ccc2C)c1	36*	-2	0	-8	3	-1	-2
COC(=O)c1cc(NC(=O)C2CC(=O)NC(=NCc3ccc(OC)cc3)S2)cc(C(=O)OC)c1 (centres undefined)	37*	-1	1	-6	8	-7	-5
Cc1cccc(C)c1NC(=O)CCCn1nc(C)c2c(C)n(-c3ccccc3)nc2c1=O	19*	0	0	0	3	-6	1
CC1=NN(c2ccc([N+](=O)[O-])cc2)C(=O)/C1=C\N(C)C	6	-3	0	-8	-3	7	x
COc1cc(NC(=O)c2ccc3c(=O)n(Cc4ccco4)c(=S)[nH]c3c2)cc(OC)c1OC	31*	-2	8	11	2	3	-1
Cc1ccc(C)c(NC(=S)NC(NC(=O)Cc2cccc3ccccc23)C(Cl)(Cl)Cl)c1 (centres undefined)	28*	-2	13	4	-2	1	3
O=C(CSc1nnc(NC(=O)c2cccc(F)c2)s1)NC1CCCC1	60*	-1	1	0	x	2	1
O=C(C1CCC(CNc2nc(=S)[nH]c3ccccc23)CC1)N1CCN(c2ccc(F)cc2)CC1 (centres undefined)	37*	-3	x	-16	-2	-1	1
O=C(/C=C/c1ccc2c(c1)OCO2)Nc1ccc(Cl)cn1	103*	0	1	-9	3	9	-1
Cc1ccccc1N(C(=O)c1snc(C(N)=O)c1N)C(C(=O)NCc1ccccc1)c1ccc(O)cc1 (centres undefined)	41*	-3	2	1	-5	-4	5
COc1ccc(OC)c(/C=N/NC(=O)c2[nH]nc3c2CCc2ccccc2-3)c1	23*	-2	5	2	1	-5	0
COc1ccc(CN(C)C[C@H]2OCCCC[C@@H](C)Oc3ccc(NC(=O)c4ccccc4)cc3C(=O)N([C@H](C)CO)C[C@@H]2C)cc1	x	x	x	-3	x	-12	x
SMILES	dFosB act-1	CAL PDZ FP-1	NTR1 agonist	PKA-R2B act	CAL PDZ FP-2	PKA-R1A activ	dFosB act-2
COc1ccc(NC(=O)COC(=O)CN2C(=O)C3CCCCC3C2=O)cc1 (centres undefined)	x	x	x	-11	x	-15	x
O=C(CSc1nnc(C2CC2)n1Cc1ccccc1)c1ccc(S(=O)(=O)N2CCOCC2)cc1	-1	-1	-2	5	-5	1	x
O=C(CSc1nc2[nH]ncc2c(=O)[nH]1)Nc1cc(C(F)(F)F)ccc1Cl	x	x	x	6	x	1	x
Cc1cccc(C(=O)OCC(=O)c2c(C)[nH]c3ccccc23)c1O	28*	-1	38	1	13	0	0
CC(C)C[C@H]1CN([C@@H](CC(C)C)CN2CCCC2CN2C(=S)NC[C@@H]2Cc2ccc(O)cc2)C(=S)N1CCc1ccccc1 (some centres undefined)	25*	0	x	-3	-2	6	3
Cc1cc(=O)nc2c3ccccc3n(C(C)C(=O)Nc3cc(F)ccc3F)n12 (centres undefined)	-11	0	-1	-2	4	-2	x
CC1=NS(=O)(=O)NC(C)(C)C1	-5	0	x	-9	5	-12	x
Cc1ccc2oc(-c3ccc(NC(=O)c4ccc5c(c4)OCO5)cc3)nc2c1	45*	-2	0	3	-3	0	2
O=C(NCCc1nc2ccccc2[nH]1)/C(=C/c1ccc2c(c1)OCO2)NC(=O)c1ccc(Cl)cc1Cl	20*	-4	2	0	2	-14	1
O=S(=O)(c1ccc2c(c1)OCO2)N1CCN(c2nnnn2-c2ccccc2)CC1	25*	x	0	-13	-6	-9	1
NC(=O)CCC(NC(=O)c1ccc(Cl)cc1)C(=O)NCCc1ccc2c(c1)OCCO2 (centres undefined)	-2	-3	1	-5	-5	5	x
